Assay results: ChEMBL document CHEMBL5385966, “Synthesis and biological evaluation of new naphthalimide-thiourea derivatives as potent antimicrobial agents active against multidrug-resistant Staphylococcus aureus and Mycobacterium tuberculosis” (RSC Med Chem, 2024)
Values after ≈ are worked out from the molar mass of the structure shown. Active and inactive are the calls of the source. The calls are words filed in the database; no cut-off is given here.

What was measured:
[1] = system: Mycobacterium tuberculosis; experiment: Antimycobacterial activity against Mycobacterium tuberculosis H37Rv ATCC 27294 assessed as bacterial growth inhibition incubated for 7 days by resazurin dye based broth microdilution method; type: functional; settings: H37Rv ATCC 27294, 168 h, time 7 day
How it was run: (§1)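 Broth microdilution in Middlebrook 7H9 with 10% ADC-Tween-80 (0.2% glycerol, 0.05% Tween-80), inoculum ~10⁶ cfu/mL. Compounds came from 10 mg/mL DMSO stocks and were tested as two-fold serial dilutions at 37 °C, 7 days for M. tuberculosis H37Rv and 72 h for NTM. Growth was read visually with PrestoBlue resazurin dye; MIC was the lowest concentration preventing growth. Triplicate determinations, each in duplicate.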

[2] = system: Mycobacteroides abscessus; experiment: Antimycobacterial activity against Mycobacterium abscessus ATCC 19977 assessed as bacterial growth inhibition incubated for 72 hrs by resazurin dye based broth microdilution method; type: functional, organism-based; how it was run: as §1
[3] = system: Mycolicibacterium fortuitum; experiment: Antimycobacterial activity against Mycobacterium fortuitum ATCC 6841 assessed as bacterial growth inhibition incubated for 72 hrs by resazurin dye based broth microdilution method; type: functional, organism-based; how it was run: as §1
Mycobacteroides chelonae = experiment: Antimycobacterial activity against Mycobacteroides chelonae ATCC 35752 assessed as bacterial growth inhibition incubated for 72 hrs by resazurin dye based broth microdilution method; type: functional, organism-based; how it was run: as §1
Staphylococcus aureus = experiment: Antibacterial activity against Staphylococcus aureus ATCC 29213 assessed as bacterial growth inhibition incubated for 16 to 18 hrs by CLSI based antibiotic susceptibility testing method; type: functional; settings: time 16-18 hrs
How it was run: (§2)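 Broth microdilution in cation-adjusted Mueller-Hinton broth. Compounds were tested at […], with levofloxacin as reference and medium-only controls. Plates were incubated at 37 °C for 16-18 h. MIC was the lowest concentration with no visible growth; three independent determinations, each in duplicate.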

Escherichia coli = experiment: Antibacterial activity against Escherichia coli ATCC 25922 assessed as bacterial growth inhibition incubated for 16 to 18 hrs by CLSI based antibiotic susceptibility testing method; type: functional, organism-based; settings: time 16-18 hrs; how it was run: as §2
Klebsiella pneumoniae = experiment: Antibacterial activity against Klebsiella pneumoniae BAA 1705 assessed as bacterial growth inhibition incubated for 16 to 18 hrs by CLSI based antibiotic susceptibility testing method; type: functional, organism-based; settings: time 16-18 hrs; how it was run: as §2
Acinetobacter baumannii = experiment: Antibacterial activity against Acinetobacter baumannii BAA 1605 assessed as bacterial growth inhibition incubated for 16 to 18 hrs by CLSI based antibiotic susceptibility testing method; type: functional, organism-based; settings: time 16-18 hrs; how it was run: as §2
Pseudomonas aeruginosa = experiment: Antibacterial activity against Pseudomonas aeruginosa ATCC 27853 assessed as bacterial growth inhibition incubated for 16 to 18 hrs by CLSI based antibiotic susceptibility testing method; type: functional, organism-based; settings: time 16-18 hrs; how it was run: as §2

SMILES | MIC [1] [µg/mL] | growth inhibition (GI) [2] | growth inhibition (GI) [3] | growth inhibition (GI) (Mycobacteroides chelonae) | MIC (Staphylococcus aureus) [µg/mL] | growth inhibition (GI) (Escherichia coli) | growth inhibition (GI) (Klebsiella pneumoniae) | growth inhibition (GI) (Acinetobacter baumannii) | growth inhibition (GI) (Pseudomonas aeruginosa)
NCC[C@H](O)C(=O)N[C@@H]1C[C@H](N)[C@@H](O[C@H]2O[C@H](CN)[C@@H](O)[C@H](O)[C@H]2O)[C@H](O)[C@H]1O[C@H]1O[C@H](CO)[C@@H](O)[C@H](N)[C@H]1O [AMIKACIN] | 0.5 (≈ 0.854 µM) | inactive | inactive | inactive | – | – | – | – | –
O=C1c2cccc3cccc(c23)C(=O)N1CCN1CCN(C(=S)Nc2ccc(Cl)cc2)CC1 | > 64 | inactive | inactive | inactive | > 64 | inactive | inactive | inactive | inactive
Cc1ccc(NC(=S)N2CCN(C(=O)CN3C(=O)c4cccc5cccc(c45)C3=O)CC2)cc1 | 64 (≈ 135 µM) | inactive | inactive | inactive | > 64 | inactive | inactive | inactive | inactive
O=C(CCN1C(=O)c2cccc3cccc(c23)C1=O)N1CCN(C(=S)Nc2ccccc2Cl)CC1 | > 64 | inactive | inactive | inactive | > 64 | inactive | inactive | inactive | inactive
CC(C)NC(=S)N1CCN(CCN2C(=O)c3cccc4cccc(c34)C2=O)CC1 | > 64 | inactive | inactive | inactive | > 64 | inactive | inactive | inactive | inactive
O=C(CN1C(=O)c2cccc3cccc(c23)C1=O)N1CCN(C(=S)Nc2ccc(Cl)cc2)CC1 | 8 (≈ 16.2 µM) | inactive | inactive | inactive | > 64 | inactive | inactive | inactive | inactive
O=C(Nc1ccccc1)N1CCN(CCN2C(=O)c3cccc4cccc(c34)C2=O)CC1 | 32 (≈ 74.7 µM) | inactive | inactive | inactive | 8 (≈ 18.7 µM) | inactive | inactive | inactive | inactive
NNC(=O)c1ccncc1 [ISONIAZID] | 0.03 (≈ 0.219 µM) | inactive | inactive | inactive | – | – | – | – | –
CN[C@@H]1[C@H](O[C@H]2[C@H](O[C@H]3[C@H](O)[C@@H](O)[C@H](N=C(N)N)[C@@H](O)[C@@H]3N=C(N)N)O[C@@H](C)[C@]2(O)C=O)O[C@@H](CO)[C@H](O)[C@H]1O [STREPTOMYCIN] | 1 (≈ 1.72 µM) | inactive | inactive | inactive | – | – | – | – | –
CO[C@H]1/C=C/O[C@@]2(C)Oc3c(C)c(O)c4c(O)c(c(/C=N/N5CCN(C)CC5)c(O)c4c3C2=O)NC(=O)/C(C)=C\C=C\[C@H](C)[C@H](O)[C@@H](C)[C@@H](O)[C@@H](C)[C@H](OC(C)=O)[C@@H]1C [RIFAMPIN] | 0.03 (≈ 0.0365 µM) | inactive | inactive | inactive | – | – | – | – | –
CC[C@@H](CO)NCCN[C@@H](CC)CO [ETHAMBUTOL] | 2 (≈ 9.79 µM) | inactive | inactive | inactive | – | – | – | – | –
